# Experimental data taken from ChEMBL document CHEMBL4334465, “SAR Studies on Aromatic Acylhydrazone-Based Inhibitors of Fungal Sphingolipid Synthesis as Next-Generation Antifungal Agents” (J Med Chem, 2019).
# Active and inactive are the calls of the source. No cut-off for these calls is given here.
# How the values were obtained:
# [1] = Selectivity index, ratio of LD50 for human HepG2 cells to MIC80 for Cryptococcus neoformans H99; type: toxicity; settings: read-out: Selectivity Index
# Method in brief: (§1)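 SI = LD₅₀/MIC₈₀. Cytotoxicity: A549 or HepG2 cells (DMEM, 10% FBS, passage 7, 10⁵ cells/well) adhered 14 h, then exposed to 0.03–128 μg/mL for 24 or 48 h at 37°C, 5% CO₂; MTT 4 h, formazan dissolved in DMSO, read at 570 nm. MIC₈₀ against C. neoformans from broth microdilution in HEPES-buffered YNB, pH 7.0.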
# [2] = Selectivity index, ratio of LD50 for human A549 cells to MIC80 for Cryptococcus neoformans H99; type: toxicity; settings: read-out: Selectivity Index; method in brief: as §1
# [3] = test system: Cryptococcus neoformans; test: Fungicidal activity against Cryptococcus neoformans H99 measured after 96 hrs by time-kill assay; type: functional, var grubii H99
# Method in brief: (§2)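 Overnight C. neoformans washed in PBS and resuspended in HEPES-buffered YNB, pH 7.4. 2 × 10⁴ cells exposed to a range of drug concentrations in 10 mL with 0.5% DMSO final, at 37°C, 5% CO₂, shaking at 200 rpm. Aliquots sampled over 96 h, diluted and plated on YPD; CFU counted after 48 h at 30°C.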
# [4] = test system: Cryptococcus neoformans; test: Antifungal activity against Cryptococcus neoformans H99 measured after 24 to 72 hrs; type: functional; settings: var grubii H99
# Method in brief: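 Modified CLSI broth microdilution with inoculum per M27A3. Compounds were serially diluted 32 to 0.03 μg/mL. Media: C. neoformans in HEPES-buffered YNB without amino acids (pH 7.0, 2% glucose); Candida strains in YNB without ammonium sulfate or amino acids plus 1% asparagine (pH 7.0, 2% glucose); A. fumigatus in RPMI (pH 7.0, 2% glucose).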
# [5] = test system: HepG2; test: Cytotoxicity against human HepG2 cells after 24 to 48 hrs by MTT assay; type: functional; settings: read-out: LD50 (the source's name)
# Method in brief: (§3)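 A549 and HepG2 kept in DMEM with 10% FBS and 1% pen-strep. At passage 7, seeded at 10⁵ cells/well and allowed to adhere 14 h. Compound added at 0.03–128 μg/mL, untreated wells as controls. Incubation 37°C, 5% CO₂ for 24 or 48 h. MTT (5 mg/mL in PBS) added for 4 h, formazan dissolved in DMSO, OD570.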
# [6] = test system: A549; test: Cytotoxicity against human A549 cells after 24 to 48 hrs by MTT assay; type: functional; settings: read-out: LD50 (the source's name); method in brief: as §3
# [7] = test system: Cryptococcus neoformans; test: Fungicidal activity against Cryptococcus neoformans H99 measured after 72 hrs by time-kill assay; type: functional, var grubii H99; method in brief: as §2
# [8] = test system: Cryptococcus neoformans; test: Fungicidal activity against Cryptococcus neoformans H99 measured after 12 hrs by time-kill assay; type: functional, var grubii H99; method in brief: as §2
# [9] = test system: Cryptococcus neoformans; test: Fungistatic activity against Cryptococcus neoformans H99 by time-kill assay; type: functional, organism-based; settings: var grubii H99; method in brief: as §2
# [10] = test system: Cryptococcus neoformans; test: Fungicidal activity against Cryptococcus neoformans H99 measured after 48 hrs by time-kill assay; type: functional, var grubii H99; method in brief: as §2
# [11] = test system: Cryptococcus neoformans; test: Fungicidal activity against Cryptococcus neoformans H99 measured after 6 hrs by time-kill assay; type: functional, var grubii H99; method in brief: as §2
SMILES,selectivity ratio [1],selectivity ratio [2],MFC100 [3] [µg/mL],MIC80 [4] [µg/mL],CC50 [5] [µg/mL],CC50 [6] [µg/mL],MFC100 [7] [µg/mL],MFC100 [8] [µg/mL],Activity [9],MFC100 [10] [µg/mL],MFC100 [11] [µg/mL]
O=C(N/N=C/c1cc(F)ccc1O)c1ccc(Br)cc1Br,16,16,2,1,16,16,–,–,–,–,–
O=C(N/N=C/c1cc(Br)cc(Br)c1O)c1cccc(OC(F)F)c1,133,133,0.25,0.12,16,16,–,–,–,–,–
O=C(N/N=C/c1cc(Br)ccc1O)c1ccc(OC(F)(F)F)cc1F,16,128,–,0.5,8,64,0.5,–,–,–,–
O=C(N/N=C/c1cc(F)ccc1O)c1ccc(Br)cc1,16,8,4,1,16,8,–,–,–,–,–
O=C(N/N=C/c1cc(Br)ccc1O)c1ccc(OC(F)(F)F)cc1,267,66.6,–,0.06,16,4,–,1,–,–,–
O=C(N/N=C/c1cc(Br)ccc1O)c1ccc(OC(F)F)cc1,64,128,–,0.25,16,32,2,–,–,–,–
O=C(N/N=C/c1cc(C(F)(F)F)ccc1O)c1cccc(Br)c1,32,32,–,0.5,16,16,–,–,Active,–,–
O=C(N/N=C/c1cc(Br)cc(Br)c1O)c1cccc(Br)c1Br,32,64,–,0.5,16,32,–,–,–,2,–
O=C(N/N=C/c1c(O)ccc2ccccc12)c1ccc(Br)cc1Br,533,133,–,0.12,64,16,–,–,–,0.5,–
O=C(N/N=C/c1cc(Cl)ccc1O)c1ccc(Br)cc1Br,256,256,–,0.25,64,64,–,1,–,–,–
O=C(N/N=C/c1cc(Cl)ccc1O)c1cc(Br)cc(Br)c1,133,133,–,0.12,16,16,–,1,–,–,–
O=C(N/N=C/c1cc(Br)ccc1O)c1ccccc1C(F)(F)F,16,16,–,1,16,16,1,–,–,–,–
O=C(N/N=C/c1cc(Cl)cc(Cl)c1O)c1ccc(Br)cc1Br,64,128,–,1,64,128,–,–,–,–,0.5
O=C(N/N=C/c1cc(Br)cc(Br)c1O)c1ccc(OC(F)(F)F)cc1,32,128,–,0.5,16,64,4,–,–,–,–
N#Cc1ccc(C(=O)N/N=C/c2cc(Br)cc(Br)c2O)cc1,267,1070,–,0.06,16,64,1,–,–,–,–
O=C(N/N=C/c1cc(Cl)ccc1O)c1cccc(F)c1F,32,72,–,1,32,72,–,–,–,0.5,–
O=C(N/N=C/c1cc(OC(F)(F)F)ccc1O)c1ccc(Br)cc1,256,64,–,0.25,64,16,1,–,–,–,–
O=C(N/N=C/c1cc(Br)cc(Br)c1O)c1cnc2ccccc2c1,128,128,–,0.25,32,32,–,–,Active,–,–

SMILES,selectivity ratio [1],selectivity ratio [2],MFC100 [3] [µg/mL],MIC80 [4] [µg/mL],CC50 [5] [µg/mL],CC50 [6] [µg/mL],MFC100 [7] [µg/mL],MFC100 [8] [µg/mL],Activity [9],MFC100 [10] [µg/mL],MFC100 [11] [µg/mL]
O=C(N/N=C/c1cc(Br)ccc1O)c1ccc(C(F)(F)F)cc1F,32,32,–,0.5,16,16,–,–,–,1,–
O=C(N/N=C/c1cc(Br)ccc1O)c1cc(Br)ccc1Br,128,64,–,0.25,32,16,–,–,–,1,–
CN(C)c1ccc(C(=O)N/N=C/c2ccc(Br)cc2O)cc1,64,64,–,0.25,16,16,–,–,Active,–,–
O=C(N/N=C/c1cccc(Cl)c1O)c1cccc(C(F)(F)F)c1,32,32,2,1,32,32,–,–,–,–,–
O=C(N/N=C/c1cc(Br)ccc1O)c1cc(Br)cc(Br)c1,267,267,–,0.06,16,16,–,–,Active,–,–
Cc1ccc(O)c(/C=N/NC(=O)c2ccc(Br)c(Br)c2)c1,133,133,–,0.12,16,16,0.5,–,–,–,–
O=C(N/N=C/c1c(O)ccc2ccccc12)c1ccc(Br)c(Br)c1,133,33.3,–,0.12,16,4,–,–,Active,–,–
O=C(N/N=C/c1cc(Br)ccc1O)c1ccc(Br)c(Br)c1,32,32,–,0.25,8,8,1,–,–,–,–
O=C(N/N=C/c1cc(Br)cc(Br)c1O)c1ccc(OC(F)F)cc1,133,133,–,0.12,16,16,–,–,–,–,1
O=C(N/N=C/c1ccc(Br)cc1O)c1ccc(Br)cc1,533,267,0.25,0.06,32,16,–,–,–,–,–
O=C(N/N=C/c1cccc(Br)c1O)c1cccc(F)c1,16,16,–,1,16,16,–,2,–,–,–
O=C(N/N=C/c1ccc(Br)cc1O)c1ccc(Br)c(Br)c1,66.6,33.3,–,0.12,8,4,0.5,–,–,–,–
O=C(N/N=C/c1ccc(Br)cc1O)c1cccc(C(F)(F)F)c1,32,128,–,0.5,16,64,–,–,–,2,–
O=C(N/N=C/c1cc(Br)cc(Br)c1O)c1ccc(C(F)(F)F)cc1,–,33.3,–,0.12,8,4,–,1,–,–,–
CN(C)c1ccc(C(=O)N/N=C/c2cc(Br)cc(Br)c2O)cc1,32,32,–,0.5,16,16,–,–,Active,–,–
O=C(N/N=C/c1ccc(Br)cc1O)c1cc(Br)ccc1Br,133,267,–,0.12,16,32,–,–,–,–,0.25
O=C(N/N=C/c1ccc(Br)cc1O)c1cccc(F)c1F,32,32,–,0.5,16,16,–,–,–,0.25,–
